The record followed here is ChEMBL document CHEMBL5247591, “Single-digit nanomolar inhibitors lock the aromatase active site via a dualsteric targeting strategy” (Eur J Med Chem, 2022).

One data set concerns MDA-MB-231. Nature of the data set: Antiproliferative activity against estrogen negative human MDA-MB-231 cells assessed as inhibition of cell growth upto 50 uM incubated for 72 hrs by cell counting analysis. In kind it is functional, cell-based. The procedure, abridged: (§1)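 Cells seeded in duplicate (50.000 cells/well for MCF-7 and MDA-MB-231, 90.000 cells/well for MCF-10A). 24 h later exposed 72 h to 50-0.1 μM compound, with or without 1 μM testosterone; medium and treatments replaced at 48 h. Cells harvested with trypsin and counted with a cell counter. Three experiments.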

The test system of the next data set is MCF-10A. Nature of the data set: Cytotoxicity against human MCF-10A cells assessed as inhibition of cell growth upto 50 uM incubated for 72 hrs by cell counting analysis. It is filed as toxicity, cell-based. The method, boiled down:
as §1

The target of data set [1] is T1, Aromatase (Homo sapiens, UniProt P11511).
T1 sequence (P11511 whole entry): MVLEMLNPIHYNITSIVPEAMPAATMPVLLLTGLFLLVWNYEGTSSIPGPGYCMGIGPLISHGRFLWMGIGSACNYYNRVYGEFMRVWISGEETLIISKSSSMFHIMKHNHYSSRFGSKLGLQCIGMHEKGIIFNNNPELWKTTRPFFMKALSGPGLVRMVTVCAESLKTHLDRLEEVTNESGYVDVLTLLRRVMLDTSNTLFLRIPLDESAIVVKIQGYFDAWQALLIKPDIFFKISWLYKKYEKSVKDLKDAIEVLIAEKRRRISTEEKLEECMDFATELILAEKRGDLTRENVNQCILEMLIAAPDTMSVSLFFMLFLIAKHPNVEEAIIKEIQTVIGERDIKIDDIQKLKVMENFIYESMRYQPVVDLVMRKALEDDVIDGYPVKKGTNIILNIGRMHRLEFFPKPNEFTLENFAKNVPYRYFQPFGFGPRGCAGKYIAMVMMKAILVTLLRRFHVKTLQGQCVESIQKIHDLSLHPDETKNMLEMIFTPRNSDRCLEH
Description: Inhibition of recombinant human aromatase preincubated for 10 mins followed by substrate and beta-NADP+ addition and measured for 60 mins by fluorescence based assay. The procedure, abridged:
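Recombinant human aromatase with NADPH-generating system in aromatase assay buffer. Compounds tested at 1000, 100, 10, 1 and 0.1 nM, DMSO final ≤0,25% (v/v). Preincubated 37°C for 10 min, then fluorogenic substrate/β-NADP+ added. Fluorescence read at 488/527 nm for 60 min.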

For the next data set, the system named is MCF7. Description: Antiproliferative activity against estrogen positive human MCF7 cells assessed as inhibition of cell growth upto 50 uM incubated for 72 hrs by cell counting analysis. In kind it is functional, cell-based. The method, boiled down:
as §1

In data set [2] the target is T1, Aromatase. Nature of the data set: Inhibition of human placental microsome aromatase using androstenedione as substrate assessed as reduction in 3H2O formation preincubated for 5 mins in presence of NADPH followed by microsomal protein addition and measured after 3 hrs. It is filed as microsomes, Placenta.

Active and inactive are the calls of the source. The calls are words filed in the database; no cut-off is given here.

A word on the IC50: it is the concentration at which inhibition is half-maximal. Turning to `O=C(c1ccc(O)cc1)c1cccc(Cn2ccnc2)c1`, the inhibition entry in the data set with MDA-MB-231 and in the data set with MCF7 was “inactive” each time. Besides, in the data set with MCF-10A, the Activity entry is on record as “Non-Toxic”. The IC50 on Aromatase [1] turned out to be 13 nM.

For the molecule `O=C(c1ccc(O)cc1)c1ccc(Cn2ccnc2)cc1`, the IC50 at Aromatase [2] came to 1100 nM.

In the case of `COc1ccc(C(=O)c2ccc(Cn3ccnc3)cc2)cc1`, at Aromatase [2], the IC50 stood at 238 nM.

As to `C#CCOc1ccc(C(=O)c2ccc(Cn3ccnc3)cc2)cc1`, the inhibition entry in the data set on MDA-MB-231 and in the data set on MCF7 was “inactive” throughout. The Activity result in the data set with MCF-10A is “Non-Toxic”. In addition, at Aromatase [1], the IC50 stood at 210 nM.

Take `CCCOc1ccc(C(=O)c2cccc(Cn3ccnc3)c2)cc1`: the inhibition result in the data set on MDA-MB-231 and with MCF7 was “inactive” in each case. For the same molecule, the Activity result in the data set on MCF-10A is listed as “Non-Toxic”. Also, the IC50 at Aromatase [1] worked out at 2 nM.

Take `CCCCCOc1ccc(C(=O)c2cccc(Cn3ccnc3)c2)cc1`: the inhibition entry with MDA-MB-231 and with MCF7 was “inactive” in each case. In the data set on MCF-10A, the Activity entry is listed as “Non-Toxic”. For the same molecule, the IC50 at Aromatase [1] turned out to be 42 nM.

On to `CCC#CCOc1ccc(C(=O)c2ccc(Cn3ccnc3)cc2)cc1`, for which the inhibition result in the data set on MDA-MB-231 and with MCF7 was “inactive” in each case. In the data set on MCF-10A, the Activity result was “Non-Toxic”. On Aromatase [1], the IC50 came out at 1420 nM.

Take `CCCOc1ccc(C(=O)c2ccc(Cn3ccnc3)cc2)cc1`: the inhibition result with MDA-MB-231 and in the data set with MCF7 was “inactive” each time. In addition, the Activity entry with MCF-10A is “Non-Toxic”. Besides, the IC50 on Aromatase [1] was found to be 374 nM.

For `COc1ccc(C(=O)c2cccc(Cn3ccnc3)c2)cc1`, the inhibition result with MDA-MB-231 and with MCF7 was “inactive” in each case. Moreover, in the data set on MCF-10A, the Activity entry was “Non-Toxic”. Also, at Aromatase [1], the IC50 was found to be 13 nM.

Regarding `CCCCCOc1ccc(C(=O)c2ccc(Cn3ccnc3)cc2)cc1`, the inhibition entry in the data set with MDA-MB-231 and in the data set on MCF7 was “inactive” each time. For the same molecule, the Activity result in the data set with MCF-10A is “Non-Toxic”. The IC50 at Aromatase [1] was 1300 nM.

As for `C#CCOc1ccc(C(=O)c2cccc(Cn3ccnc3)c2)cc1`, the inhibition result in the data set with MDA-MB-231 and with MCF7 was “inactive” throughout. Moreover, the Activity result in the data set on MCF-10A is given as “Non-Toxic”. For the same molecule, the IC50 at Aromatase [1] came out at 650 nM.

`CCC#CCOc1ccc(C(=O)c2cccc(Cn3ccnc3)c2)cc1`: the inhibition entry with MDA-MB-231 and in the data set with MCF7 was “inactive” each time. For the same molecule, in the data set on MCF-10A, the Activity result was “Non-Toxic”. The IC50 at Aromatase [1] is 9 nM.

Turning to `O=C(c1ccc(Cn2ccnc2)cc1)c1ccc(-c2ccccc2)cc1`, the IC50 on Aromatase [2] is 2530 nM.
